# Active and inactive are the calls of the source. No cut-off for these calls is given here.
# Legend:
# [1] = test system: Plutella xylostella; experiment: Induction of response in unmated male Plutella xylostella (diamondback moth) assessed as landing moth level at 10 uL in presence of synthetic pheromone measured after 10 min by wind tunnel bioassays (Rvb hexane = 0%); assay type: functional
# In short: (§1)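 Wind tunnel 240 × 30 × 30 cm. Moths acclimatized in the room ≥3 h beforehand. Filter-paper dispenser (4 × 2 cm) hung 15 cm high, loaded with 10 µL of GLV, synthetic pheromone (Z11-16:Ald/Z11-16:Ac/Z11-16:OH 1:1:0.01), a 1:1 mix, or hexane. Two moths released per replicate and watched 10 min; 20 replicates (40 insects) per treatment. Hexane control run twice daily; one treatment per day, tunnel washed between treatments.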
# [2] = test system: Plutella xylostella; experiment: Induction of response in unmated female Plutella xylostella (diamondback moth) assessed as landing moth level at 10 uL measured after 10 min by wind tunnel bioassays (Rvb hexane = 0%); assay type: functional; in short: as §1
# [3] = test system: Plutella xylostella; experiment: Induction of response in mated female Plutella xylostella (diamondback moth) assessed as landing moth level at 10 uL measured after 10 min by wind tunnel bioassays (Rvb hexane = 0%); assay type: functional; in short: as §1
# [4] = test system: Plutella xylostella; experiment: Induction of response in mated female Plutella xylostella (diamondback moth) assessed as flying moth level at 10 uL in presence of synthetic pheromone measured after 10 min by wind tunnel bioassays (Rvb hexane = 5%); assay type: functional; in short: as §1
# [5] = test system: Plutella xylostella; experiment: Induction of response in mated male Plutella xylostella (diamondback moth) assessed as landing moth level at 10 uL in presence of synthetic pheromone measured after 10 min by wind tunnel bioassays (Rvb hexane = 0%); assay type: functional; in short: as §1
# [6] = test system: Plutella xylostella; experiment: Induction of response in mated male Plutella xylostella (diamondback moth) assessed as landing moth level at 10 uL measured after 10 min by wind tunnel bioassays (Rvb hexane = 0%); assay type: functional; in short: as §1
# [7] = test system: Plutella xylostella; experiment: Induction of response in mated male Plutella xylostella (diamondback moth) assessed as flying moth level at 10 uL in presence of synthetic pheromone measured after 10 min by wind tunnel bioassays (Rvb hexane = 0%); assay type: functional; in short: as §1
# [8] = test system: Plutella xylostella; experiment: Induction of response in unmated male Plutella xylostella (diamondback moth) assessed as landing moth level at 10 uL measured after 10 min by wind tunnel bioassays (Rvb hexane = 0%); assay type: functional; in short: as §1
# [9] = test system: Plutella xylostella; experiment: Induction of response in unmated female Plutella xylostella (diamondback moth) assessed as landing moth level at 10 uL in presence of synthetic pheromone measured after 10 min by wind tunnel bioassays (Rvb hexane = 0%); assay type: functional; in short: as §1
# [10] = test system: Plutella xylostella; experiment: Induction of response in mated male Plutella xylostella (diamondback moth) assessed as flying moth level at 10 uL measured after 10 min by wind tunnel bioassays (Rvb hexane = 0%); assay type: functional; in short: as §1
# [11] = test system: Plutella xylostella; experiment: Induction of response in unmated male Plutella xylostella (diamondback moth) assessed as flying moth level at 10 uL measured after 10 min by wind tunnel bioassays (Rvb hexane = 5%); assay type: functional; in short: as §1
# [12] = test system: Plutella xylostella; experiment: Induction of response in mated female Plutella xylostella (diamondback moth) assessed as flying moth level at 10 uL measured after 10 min by wind tunnel bioassays (Rvb hexane = 5%); assay type: functional; in short: as §1
# [13] = test system: Plutella xylostella; experiment: Induction of response in unmated male Plutella xylostella (diamondback moth) assessed as flying moth level at 10 uL in presence of synthetic pheromone measured after 10 min by wind tunnel bioassays (Rvb hexane = 5%); assay type: functional; in short: as §1
# [14] = test system: Plutella xylostella; experiment: Induction of response in mated female Plutella xylostella (diamondback moth) assessed as landing moth level at 10 uL in presence of synthetic pheromone measured after 10 min by wind tunnel bioassays (Rvb hexane = 0%); assay type: functional; in short: as §1
# [15] = test system: Plutella xylostella; experiment: Induction of response in unmated female Plutella xylostella (diamondback moth) assessed as flying moth level at 10 uL in presence of synthetic pheromone measured after 10 min by wind tunnel bioassays (Rvb hexane = 5%); assay type: functional; in short: as §1
# [16] = test system: Plutella xylostella; experiment: Induction of response in unmated female Plutella xylostella (diamondback moth) assessed as flying moth level at 10 uL measured after 10 min by wind tunnel bioassays (Rvb hexane = 5%); assay type: functional; in short: as §1
# [17] = test system: Plutella xylostella; experiment: Potentiation of synthetic pheromone attractant activity in female Plutella xylostella (diamondback moth) in cabbage field assessed as female moth attraction level using sticky traps baited with compound and synthetic pheromone at 1:1 ratio by field trapping method relative to synthetic pheromone alone; assay type: functional
# [18] = test system: Plutella xylostella; experiment: Potentiation of synthetic pheromone attractant activity in female Plutella xylostella (diamondback moth) in cabbage field assessed as female moth attraction level using sticky traps baited with compound and synthetic pheromone at 1:1 ratio by field trapping method relative to compound alone; assay type: functional
# [19] = test system: Plutella xylostella; experiment: Attractant activity in male Plutella xylostella (diamondback moth) in cabbage field assessed as moth capture level using sticky traps baited with compound by field trapping method; assay type: functional, organism-based
# [20] = test system: Plutella xylostella; experiment: Potentiation of synthetic pheromone attractant activity in male Plutella xylostella (diamondback moth) in cabbage field assessed as moth capture level using sticky traps baited with compound and synthetic pheromone at 1:1 ratio by field trapping method relative to synthetic pheromone alone; assay type: functional
Compound,Activity [1] [%],Activity [2] [%],Activity [3] [%],Activity [4] [%],Activity [5] [%],Activity [6] [%],Activity [7] [%],Activity [8] [%],Activity [9] [%],Activity [10] [%],Activity [11] [%],Activity [12] [%],Activity [13] [%],Activity [14] [%],Activity [15] [%],Activity [16] [%],fold change (FC) [17],fold change (FC) [18],Activity [19],Activity [20] [%]
CCC/C=C/C=O,85,15,50,50,25,15,25,20,20,20,30,55,90,50,25,20,,,,
C=CC(O)CCC (stereo unspecified),60,5,20,35,10,5,5,10,5,0,20,10,65,20,0,0,,,,
CCCCCCO [1-HEXANOL],70,5,20,25,10,5,5,5,5,0,15,15,75,25,5,5,,,,
CC/C=C\CCOC(C)=O [(Z)-hex-3-en-1-yl acetate],95,25,55,65,35,20,35,25,30,30,40,60,100,60,25,20,6,3,inactive,20
CC/C=C\CCO [CIS-3-HEXENOL],80,15,40,40,20,10,15,15,20,0,25,40,85,45,10,10,,,,
CCCCCC=O [HEXANAL],75,5,25,35,10,10,5,10,10,5,10,30,80,25,10,5,,,,
CCCCCCOC(C)=O [HEXYL ACETATE],55,0,10,20,5,5,0,5,0,0,10,5,60,15,5,5,,,,

# — ChEMBL document CHEMBL3045452, “Behavioral responses of the diamondback moth, Plutella xylostella, to green leaf volatiles of Brassica oleracea subsp. capitata” (2000)
